Measurements pooled from the literature.
Target: Phosphatidylinositol 4,5-bisphosphate 3-kinase catalytic subunit gamma isoform (PIK3CG, Homo sapiens, UniProt P48736)

`COc1ncccc1-c1cnn2ccc(N3CCN(C(=O)OC(C)C)CC3)nc12` has a remaining binding of 100% (binding, competition with immobilised ligand; 1 µM).
The inhibition of `Cn1cc(-c2cc(F)cc(N3CCn4c(cc5c4CCCC5)C3=O)c2CO)cc(Nc2ccc(N3CCN(C4COC4)CC3)cn2)c1=O` is reported as 5% (enzyme activity, inhibitor; 0.1 µM).
`Cn1cncc1[C@](O)(COc1ccc(C#N)cc1-c1ccc(OC(F)(F)F)cc1)c1ccc(C#N)cc1` gave a remaining binding of 100% (cell-free assay, competition with immobilised ligand; 1 µM).
`Cc1nn(C)cc1-c1nc2c(N3CCN(Cc4ccc(Cl)cc4)CC3)c(Cl)cnc2[nH]1` has a remaining binding of 100% (binding, competition with immobilised ligand; 1 µM).
The inhibition of `C#Cc1n[nH]c2c(-c3cn([C@@H](C)c4ccccc4)c(=O)[nH]c3=O)cc(F)cc12` is reported as 7.4% (enzyme activity, inhibitor; 0.1 µM).
`Nc1ncc(-c2nc(N3CCOCC3)nc(N3CCOCC3)n2)c(C(F)F)n1` gave a remaining binding of 0% (binding, competition with immobilised ligand; 10 µM).
`Cn1cc(-c2cccc(N3CCc4c(sc5c4CC(C)(C)C5)C3=O)c2CO)cc(Nc2ccncn2)c1=O` has an inhibition of -1% (enzyme activity, inhibitor; 1 µM).
With `N#CC1(c2ccccn2)CCN(Cc2cc(C(=O)O)c(=O)n3ccccc23)CC1` the remaining binding was 91% (cell-free assay, competition with immobilised ligand; 1 µM).
The inhibition of `C#Cc1n[nH]c2c(-c3cn([C@@H](C)c4ccccn4)c(=O)[nH]c3=O)cc(F)cc12` is reported as 1.9% (enzyme activity, inhibitor; 0.1 µM).
